Laboratory results reported in ChEMBL document CHEMBL4346713, “Design, synthesis and docking studies of benzimidazole derivatives as potential EGFR inhibitors” (2019).
Calls of active or inactive are those of the source. The rule behind the calls is not given here.

Tests used:
MCF7 [1] = test: Antiproliferation activity against human MCF7 cells assessed as inhibition of cell proliferation at 10 uM by MTT assay relative to control; assay type: functional
Summary of the method: (§1)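 Cells grown at 37°C in high-glucose DMEM with 10% FBS, 2 mM L-glutamine and 1% penicillin–streptomycin. Compounds, dissolved in DMSO, were added at 80% confluency, with DMSO-only and untreated wells as controls. MTT in PBS was then added for 2 h at 37°C. Formazan was dissolved in DMSO and read at 550 nm, with viability expressed relative to control cells set as 100%.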

MCF7 [2] = test: Antiproliferation activity against human MCF7 cells assessed as inhibition of cell proliferation at 1 uM by MTT assay relative to control; assay type: functional; summary of the method: as §1

Structure (SMILES) | inhibition (MCF7 [1]) | inhibition at 1 µM (MCF7 [2]) [%]
S=c1[nH]nc(Cn2c(-c3ccc(OCc4ccccc4)c(OCc4ccccc4)c3)nc3ccccc32)n1CCN1CCOCC1 | inactive | 
C#Cc1cccc(Nc2ncnc3cc(OCCOC)c(OCCOC)cc23)c1 [ERLOTINIB] |  | 60
